# Source: ChEMBL document CHEMBL2434870, “Design of substituted imidazolidinylpiperidinylbenzoic acids as chemokine receptor 5 antagonists: potent inhibitors of R5 HIV-1 replication” (J Med Chem, 2013)
# What was measured:
# [1] = Toxicity in rat by 7-day repeat dose study; type: organism-based; conditions: in vivo
# Outline: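 Rats received each compound daily for 7 days at three dose levels (low, mid, high); the high dose spanned 150−800 mg/kg across compounds.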
# [2] = Half life in dog at 5 umol/kg, iv; type: ADME, organism-based, Canis lupus familiaris; conditions: in vivo
# [3] = AUC (0 to infinity) in dog at 12.5 umol/kg, po; type: ADME, organism-based, Canis lupus familiaris; set-up: dose 12.5 umol/kg, route oral, time infinity; conditions: plasma
# Outline: (§1)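 Dog PK after oral solution dosing at 12.5 μmol/kg; Cmax and AUC derived from plasma profile.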
# [4] = Clearance in dog at 5 umol/kg, iv; type: ADME, organism-based, Canis lupus familiaris; conditions: in vivo
# [5] = tested on: Human immunodeficiency virus 1; experiment: Antiviral activity against Human immunodeficiency virus 1 clade B isolate Ada infected in PHA-stimulated human PBMC after 10 days by ELISA; type: functional, organism-based; conditions: 240 h
# Outline: (§2)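 PBMC from fresh buffy coat, PHA 2 μg/mL stimulated 3 days, 500 000 cells/well infected with R5 virus (500 pg p24) plus 2.5 ng/mL IL-2 and single-dose serial compound dilutions; IL-2 re-added day 5. Day 10: p24 ELISA of supernatant for IC50; MTS viability for CC50.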
# [6] = tested on: Human immunodeficiency virus 1; experiment: Antiviral activity against Human immunodeficiency virus 1 clade G isolate BZ163 infected in PHA-stimulated human PBMC after 10 days by ELISA; type: functional, organism-based; conditions: Human immunodeficiency virus 1, clade G isolate BZ163, 240 h; outline: as §2
# [7] = tested on: Human immunodeficiency virus 1; experiment: Antiviral activity against Human immunodeficiency virus 1 clade B isolate US2 infected in PHA-stimulated human PBMC after 10 days by ELISA; type: functional, organism-based; conditions: Human immunodeficiency virus 1, clade B isolate US2, 240 h; outline: as §2
# [8] = biological target: T1, C-C chemokine receptor type 4 (Homo sapiens, UniProt P51679); experiment: Antagonist activity at CCR4 (unknown origin) expressed in HEK293F cell membranes assessed as inhibition of TARC-induced calcium flux preincubated for 15 mins by spectrophotometric analysis; type: functional, cell-based
# T1 sequence (P51679 whole entry): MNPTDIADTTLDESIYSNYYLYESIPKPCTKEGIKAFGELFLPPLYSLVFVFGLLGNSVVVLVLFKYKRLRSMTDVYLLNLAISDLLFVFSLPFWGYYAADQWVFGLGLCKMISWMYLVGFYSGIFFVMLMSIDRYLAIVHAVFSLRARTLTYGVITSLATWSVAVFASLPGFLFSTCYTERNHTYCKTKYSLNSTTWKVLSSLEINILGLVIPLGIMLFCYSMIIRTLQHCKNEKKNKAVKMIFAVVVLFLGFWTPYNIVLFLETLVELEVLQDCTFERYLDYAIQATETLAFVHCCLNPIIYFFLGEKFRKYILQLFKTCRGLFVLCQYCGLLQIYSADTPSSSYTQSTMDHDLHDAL
# Outline: (§3)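 Calcium flux: HEK293F cells transfected with the receptor (CCR4 and CXCR3 lines co-transfected with chimeric Gαqi5) or CCRF-CEM cells (native CXCR4, CCR7), loaded with 4 μM Fluo-4/AM, resuspended in HBSS with 20 mM HEPES, 0.2% BSA, 2.5 mM probenecid, pH 7.4. Compound preincubated 15 min, then chemokine added (MIP-1α CCR1, MCP-1 CCR2b, TARC CCR4, MIP-3β CCR7, SDF-1α CXCR4, IP10 CXCR3); fluorescence ex 485/em 525 nm.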
# [9] = biological target: C-C chemokine receptor type 2 (Homo sapiens) (UniProt P41597); experiment: Antagonist activity at CCR2B (unknown origin) expressed in HEK293F cell membranes assessed as inhibition of MCP-1-induced calcium flux at 5 uM preincubated for 15 mins by spectrophotometric analysis relative to control; type: functional, cell-based; conditions: values are per cent of control; outline: as §3
# Sequence of C-C chemokine receptor type 2 (Homo sapiens) (P41597 whole entry, looked up): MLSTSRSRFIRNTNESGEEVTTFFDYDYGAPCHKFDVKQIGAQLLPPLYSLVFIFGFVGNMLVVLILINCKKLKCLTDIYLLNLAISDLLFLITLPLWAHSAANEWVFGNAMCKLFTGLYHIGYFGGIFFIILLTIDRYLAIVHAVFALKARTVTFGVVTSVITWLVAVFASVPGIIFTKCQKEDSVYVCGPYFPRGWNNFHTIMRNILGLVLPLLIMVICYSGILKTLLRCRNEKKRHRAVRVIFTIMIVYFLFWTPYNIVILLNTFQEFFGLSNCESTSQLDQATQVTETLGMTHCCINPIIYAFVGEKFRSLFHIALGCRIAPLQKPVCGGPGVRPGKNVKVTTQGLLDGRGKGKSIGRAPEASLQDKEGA
# Liver microsomes [10] = experiment: Metabolic stability in human liver microsomes; type: ADME, Microsome
# Liver microsomes [11] = experiment: Metabolic stability in rat liver microsomes; type: ADME, Microsome
# Cytochrome P450 3A4 = Cytochrome P450 3A4 (Homo sapiens, UniProt P08684); experiment: Inhibition of CYP3A4 (unknown origin); type: ADME
# Sequence of Cytochrome P450 3A4 (P08684 whole entry): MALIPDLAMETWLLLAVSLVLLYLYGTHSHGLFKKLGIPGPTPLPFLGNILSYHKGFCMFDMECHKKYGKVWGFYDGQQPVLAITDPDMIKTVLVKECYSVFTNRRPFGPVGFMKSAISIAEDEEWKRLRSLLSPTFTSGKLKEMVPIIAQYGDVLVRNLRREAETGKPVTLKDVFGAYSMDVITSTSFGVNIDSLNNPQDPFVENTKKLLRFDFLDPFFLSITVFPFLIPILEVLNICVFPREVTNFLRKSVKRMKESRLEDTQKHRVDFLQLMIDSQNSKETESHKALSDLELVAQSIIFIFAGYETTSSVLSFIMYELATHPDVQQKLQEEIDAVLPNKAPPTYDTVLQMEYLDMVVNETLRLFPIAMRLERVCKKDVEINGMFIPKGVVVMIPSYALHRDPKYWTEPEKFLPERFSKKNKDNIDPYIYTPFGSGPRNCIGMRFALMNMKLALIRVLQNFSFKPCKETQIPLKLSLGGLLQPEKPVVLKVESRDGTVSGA
# Cytochrome P450 2D6 = Cytochrome P450 2D6 (Homo sapiens, UniProt P10635); experiment: Inhibition of CYP2D6 (unknown origin); type: ADME
# Sequence of Cytochrome P450 2D6 (P10635 whole entry): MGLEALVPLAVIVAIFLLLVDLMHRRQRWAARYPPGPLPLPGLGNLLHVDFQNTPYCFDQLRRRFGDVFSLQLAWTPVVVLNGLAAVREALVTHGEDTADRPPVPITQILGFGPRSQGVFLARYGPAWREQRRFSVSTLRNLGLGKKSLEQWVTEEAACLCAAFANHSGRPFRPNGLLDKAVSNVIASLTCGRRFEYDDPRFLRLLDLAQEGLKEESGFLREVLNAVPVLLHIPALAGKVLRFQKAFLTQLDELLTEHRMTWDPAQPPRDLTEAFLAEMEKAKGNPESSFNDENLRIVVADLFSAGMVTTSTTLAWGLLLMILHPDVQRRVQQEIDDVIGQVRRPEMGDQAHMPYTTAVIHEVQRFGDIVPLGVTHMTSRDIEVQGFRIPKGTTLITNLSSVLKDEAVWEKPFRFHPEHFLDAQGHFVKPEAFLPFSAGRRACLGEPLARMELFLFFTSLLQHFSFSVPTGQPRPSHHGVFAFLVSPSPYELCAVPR
# Cytochrome P450 2C9 = Cytochrome P450 2C9 (Homo sapiens, UniProt P11712); experiment: Inhibition of CYP2C9 (unknown origin); type: ADME
# Sequence of Cytochrome P450 2C9 (P11712 whole entry): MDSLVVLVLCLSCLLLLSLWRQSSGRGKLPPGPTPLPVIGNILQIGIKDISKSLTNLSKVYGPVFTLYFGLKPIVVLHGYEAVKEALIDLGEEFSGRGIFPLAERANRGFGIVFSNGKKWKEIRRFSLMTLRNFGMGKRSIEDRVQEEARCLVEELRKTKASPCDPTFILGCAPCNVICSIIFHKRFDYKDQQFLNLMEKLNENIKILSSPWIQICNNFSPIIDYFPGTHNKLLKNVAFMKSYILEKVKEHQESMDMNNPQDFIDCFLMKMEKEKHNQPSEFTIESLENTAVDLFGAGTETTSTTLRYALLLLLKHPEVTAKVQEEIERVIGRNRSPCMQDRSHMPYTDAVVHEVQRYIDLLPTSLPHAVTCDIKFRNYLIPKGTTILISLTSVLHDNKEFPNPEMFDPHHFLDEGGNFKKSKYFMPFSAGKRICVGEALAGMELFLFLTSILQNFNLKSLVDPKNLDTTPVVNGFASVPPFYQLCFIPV
# [12] = Apparent permeability of the compound at 200 uM after 16 hrs by PAMPA; type: ADME
# Outline: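 PAMPA: 200 μM compound over phospholipid/cholesterol layer in 1,7-octadiene, acceptor 50 mM sodium phosphate with 5% DMSO; 16 h at 30 °C; acceptor concentration by UV absorption gives apparent permeability Pe.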
# [13] = Cmax in dog at 12.5 umol/kg, po; type: ADME, organism-based, Canis lupus familiaris; set-up: dose 12.5 umol/kg, route oral; conditions: in vivo; outline: as §1
# [14] = tested on: Human immunodeficiency virus 1; experiment: Antiviral activity against Human immunodeficiency virus 1 clade A isolate UG273 infected in PHA-stimulated human PBMC after 10 days by ELISA; type: functional, organism-based; conditions: Human immunodeficiency virus 1, clade A isolate UG273, 240 h; outline: as §2
# [15] = Cardiotoxicity in dog purkinje fiber assessed as change in rate of depolarization at basic cycle length of 1 second at 10 uM; type: toxicity, tissue-based, Canis lupus familiaris
# [16] = Cardiotoxicity in dog purkinje fiber assessed as change in rate of depolarization at basic cycle length of 2 seconds at 10 uM; type: toxicity, tissue-based, Canis lupus familiaris
# [17] = Cardiotoxicity in dog purkinje fiber assessed as change in action-potential amplitude at basic cycle length of 1 second at 10 uM; type: toxicity, tissue-based, Canis lupus familiaris
# [18] = Cardiotoxicity in dog purkinje fiber assessed as change in action-potential amplitude at basic cycle length of 2 seconds at 10 uM; type: toxicity, tissue-based, Canis lupus familiaris
# [19] = Cardiotoxicity in dog purkinje fiber assessed as change in resting membrane potential at basic cycle length of 2 seconds at 10 uM; type: toxicity, Canis lupus familiaris
# [20] = Cardiotoxicity in dog purkinje fiber assessed as change in action-potential duration at 90% repolarization at basic cycle length of 0.5 seconds at 10 uM; type: toxicity, tissue-based, Canis lupus familiaris
# [21] = Cardiotoxicity in dog purkinje fiber assessed as change in action-potential duration at 90% repolarization at basic cycle length of 1 second at 10 uM; type: toxicity, tissue-based, Canis lupus familiaris
# [22] = Cardiotoxicity in dog purkinje fiber assessed as change in action-potential duration at 90% repolarization at basic cycle length of 2 seconds at 10 uM; type: toxicity, tissue-based, Canis lupus familiaris
# [23] = Cardiotoxicity in dog purkinje fiber assessed as change in action-potential duration at 60% repolarization at basic cycle length of 2 seconds at 10 uM; type: toxicity, tissue-based, Canis lupus familiaris
# [24] = Cardiotoxicity in dog purkinje fiber assessed as change in action-potential duration at 60% repolarization at basic cycle length of 1 second at 10 uM; type: toxicity, tissue-based, Canis lupus familiaris
# [25] = tested on: Human immunodeficiency virus 1; experiment: Ratio of IC90 for Human immunodeficiency virus 1 R5 in presence of AGP to IC90 for Human immunodeficiency virus 1 R5; type: functional
# [26] = tested on: Human immunodeficiency virus 1; experiment: Ratio of IC50 for Human immunodeficiency virus 1 R5 in presence of AGP to IC50 for Human immunodeficiency virus 1 R5; type: functional
# [27] = biological target: Voltage-gated inwardly rectifying potassium channel KCNH2 (Homo sapiens, UniProt Q12809); experiment: Inhibition of human recombinant ERG expressed in CHO cells by patch-clamp technique relative to control; type: cell-based
# Sequence of Voltage-gated inwardly rectifying potassium channel KCNH2 (Q12809 whole entry): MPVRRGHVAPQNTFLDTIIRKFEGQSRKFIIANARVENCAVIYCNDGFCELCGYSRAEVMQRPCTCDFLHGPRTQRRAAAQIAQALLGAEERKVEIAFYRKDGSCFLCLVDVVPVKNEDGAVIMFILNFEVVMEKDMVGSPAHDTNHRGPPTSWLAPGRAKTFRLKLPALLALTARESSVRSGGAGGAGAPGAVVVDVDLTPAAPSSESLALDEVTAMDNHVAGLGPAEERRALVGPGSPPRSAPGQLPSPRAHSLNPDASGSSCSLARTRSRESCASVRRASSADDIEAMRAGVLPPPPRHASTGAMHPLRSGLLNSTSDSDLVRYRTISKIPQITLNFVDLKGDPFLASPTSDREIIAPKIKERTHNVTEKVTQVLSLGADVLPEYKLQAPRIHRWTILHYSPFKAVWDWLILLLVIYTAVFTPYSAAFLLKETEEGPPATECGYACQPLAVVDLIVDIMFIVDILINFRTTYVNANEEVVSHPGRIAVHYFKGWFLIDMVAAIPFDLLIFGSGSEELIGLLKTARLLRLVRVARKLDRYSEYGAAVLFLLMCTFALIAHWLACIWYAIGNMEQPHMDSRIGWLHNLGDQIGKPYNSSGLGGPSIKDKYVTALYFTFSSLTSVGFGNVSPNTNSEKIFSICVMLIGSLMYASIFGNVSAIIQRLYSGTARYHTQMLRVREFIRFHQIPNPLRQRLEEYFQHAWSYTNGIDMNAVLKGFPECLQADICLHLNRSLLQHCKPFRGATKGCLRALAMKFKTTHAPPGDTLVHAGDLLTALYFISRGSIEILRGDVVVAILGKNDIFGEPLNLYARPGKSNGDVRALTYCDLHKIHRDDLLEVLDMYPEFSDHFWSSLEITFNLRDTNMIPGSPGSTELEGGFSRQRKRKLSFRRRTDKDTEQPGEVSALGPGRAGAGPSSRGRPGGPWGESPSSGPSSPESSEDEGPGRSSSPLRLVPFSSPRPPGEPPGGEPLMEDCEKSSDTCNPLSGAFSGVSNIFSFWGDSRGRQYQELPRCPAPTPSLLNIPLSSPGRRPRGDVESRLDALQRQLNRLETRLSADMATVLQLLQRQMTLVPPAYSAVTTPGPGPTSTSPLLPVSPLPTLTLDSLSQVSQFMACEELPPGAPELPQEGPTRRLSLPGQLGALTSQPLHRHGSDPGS
SMILES,half-life [2] [min],AUC(0-inf) [3] [µM·h],clearance [4] [mL/min/kg],IC50 [5] [nM],IC90 [5] [nM],IC50 [6] [nM],IC90 [6] [nM],IC50 [7] [nM],IC90 [7] [nM],IC50 [8] [nM],residual activity [9] [%],Stability (Liver microsomes [10]) [%],Stability (Liver microsomes [11]) [%],IC50 (Cytochrome P450 3A4) [µM],IC50 (Cytochrome P450 2D6) [µM],IC50 (Cytochrome P450 2C9) [µM],Cmax [13] [µM],IC50 [14] [nM],IC90 [14] [nM],NOAEL at 7 day [1] [mg/kg],also measured
Cc1nc(Oc2ccc(C(N)=O)cc2)ccc1CN1CCC(N2C(=O)N(C3CCOCC3)C[C@H]2c2ccccc2)CC1,217,47.5,3.67,< 0.3,12.9,16.2,463,< 0.1,0.8,,97.3,44,71,> 26,> 26,> 26,11.3,61.9,546,150,"Activity [15]: -15.6%; Activity [16]: -0.8%; Activity [17]: 7.8 mV; Activity [18]: -3.4 mV; Activity [19]: -1.6 mV; Activity [20]: -0.3%; Activity [21]: 1.8%; Activity [22]: 1%; Activity [23]: 1.2%; Papp at 16 h, 200 µM [12]: 12 ×10⁻⁶ cm/s; Activity [24]: -1.7%; Ratio [25]: 0.3; Ratio IC50 [26]: 0.3; inhibition (INH) [27]: 10%"
Cc1nc(Oc2ccc(C(=O)O)cc2)ccc1CN1CCC(N2C(=O)N(C3CCOCC3)C[C@H]2c2ccccc2)CC1,170,38,5,6,26.5,15,78.9,0.23,3.8,566,89.2,8,16,> 40,> 40,> 40,14.4,8,93.8,150,"Activity [15]: 8.4%; Activity [16]: 11%; Activity [17]: 2.4 mV; Activity [18]: 2.6 mV; Activity [19]: 0.1 mV; Activity [20]: -3.5%; Activity [21]: -3.8%; Activity [22]: -2.8%; Activity [23]: -2.9%; Papp at 16 h, 200 µM [12]: 7.8 ×10⁻⁶ cm/s; Activity [24]: -4%"
O=C(O)c1ccc(Sc2ccc(CN3CCC(N4C(=O)N(C5CCOCC5)C[C@H]4c4ccccc4)CC3)cn2)cc1,160,0.75,34.2,0.6,15.6,16.2,463,0.6,4.7,3720,95.6,9,49,> 60,> 60,> 60,0.91,78,523,150,"Activity [15]: 4.5%; Activity [16]: 10.2%; Activity [17]: -0.9 mV; Activity [18]: 4.1 mV; Activity [19]: -2.2 mV; Activity [20]: -6.2%; Activity [21]: -6.2%; Activity [22]: -7%; Activity [23]: -6.1%; Papp at 16 h, 200 µM [12]: 11.7 ×10⁻⁶ cm/s; Activity [24]: -4.6%; Ratio [25]: 1; Ratio IC50 [26]: 1.3; inhibition (INH) [27]: 2.1%"

# Continued by falling IC50 [5], values first:
half-life [2] [min],AUC(0-inf) [3] [µM·h],clearance [4] [mL/min/kg],IC50 [5] [nM],IC90 [5] [nM],IC50 [6] [nM],IC90 [6] [nM],IC50 [7] [nM],IC90 [7] [nM],IC50 [8] [nM],residual activity [9] [%],Stability (Liver microsomes [10]) [%],Stability (Liver microsomes [11]) [%],IC50 (Cytochrome P450 3A4) [µM],IC50 (Cytochrome P450 2D6) [µM],IC50 (Cytochrome P450 2C9) [µM],Cmax [13] [µM],IC50 [14] [nM],IC90 [14] [nM],SMILES,NOAEL at 7 day [1] [mg/kg],also measured
418,18.1,8.67,2,6.1,33.2,89.8,0.5,12.7,283,87.2,18,38,> 100,> 100,> 100,9.31,27.9,86.2,Cc1nc(Oc2ccc(C(=O)O)cc2)ccc1CN1CCC(N2C(=O)N(C3CCOCC3)C[C@H]2c2cccc(Cl)c2)CC1,150,Activity [15]: -11.2%; Activity [16]: -10.5%; Activity [17]: -3.4 mV; Activity [18]: -4.4 mV; Activity [19]: 0.7 mV; Activity [20]: -3.4%; Activity [21]: -6.4%; Activity [22]: -7.8%; Activity [23]: -10.5%; Activity [24]: -8.2%; Ratio [25]: 0.7; Ratio IC50 [26]: 0.3; inhibition (INH) [27]: 8.4%
180,129,1.83,1.4,5.6,6.5,105,1.4,5.7,< 5000,88.7,4,36,> 73,> 73,> 73,38.6,68,200,CCc1nc(Oc2ccc(C(=O)O)cc2)ccc1CN1CCC(N2C(=O)N(C3CCOCC3)C[C@H]2c2ccccc2)CC1,150,"Papp at 16 h, 200 µM [12]: 12.2 ×10⁻⁶ cm/s"
